Reference: BindingDB's records for doi:10.1021/acs.jmedchem.7b00861 (Leiden University, 2017)
Several values for one entry are separate records, joined by “and”; a condition that tells them apart may be missing. Identical values can stand only once.

Experiments:
Cannabinoid receptor 1 [1] = biological target: T1, Cannabinoid receptor 1 (Homo sapiens, UniProt P21554); assay: Displacement of [3H]CP55940 from recombinant human CB1 receptor expressed in beta-galactosidase expressing CHOK1 cell membranes after 60 mins by scintillation spectrometry
Cannabinoid receptor 1 [2] = biological target: T1, Cannabinoid receptor 1; assay: Antagonist activity at recombinant human CB1 receptor expressed in HEK293 cell membranes assessed as inhibition of CP55940-induced [35S]GTPgammaS binding preincubated for 1 hr followed by CP55940 addition and subsequent incubation with [35S]GTPgammaS measured after 30 mins by scintillation spectrometry
Method in brief: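 Antagonism was measured by [35S]GTPγS binding at 30 °C on membranes of HEK-293 cells stably expressing recombinant human CB1.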

T1 sequence (P21554 whole entry): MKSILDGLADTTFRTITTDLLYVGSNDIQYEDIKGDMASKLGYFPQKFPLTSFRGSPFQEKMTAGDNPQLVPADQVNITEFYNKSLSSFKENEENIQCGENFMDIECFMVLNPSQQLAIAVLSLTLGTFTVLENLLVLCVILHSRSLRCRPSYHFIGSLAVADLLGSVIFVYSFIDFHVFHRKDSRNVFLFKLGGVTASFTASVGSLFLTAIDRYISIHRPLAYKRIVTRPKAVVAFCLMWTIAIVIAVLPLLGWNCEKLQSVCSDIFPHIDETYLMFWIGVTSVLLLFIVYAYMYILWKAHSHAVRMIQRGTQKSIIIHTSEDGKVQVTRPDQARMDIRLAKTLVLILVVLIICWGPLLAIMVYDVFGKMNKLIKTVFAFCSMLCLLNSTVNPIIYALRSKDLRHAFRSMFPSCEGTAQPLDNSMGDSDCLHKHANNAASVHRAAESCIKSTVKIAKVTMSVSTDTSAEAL

Row | Structure (SMILES) | Ki (Cannabinoid receptor 1 [1]) [pM] | IC50 (Cannabinoid receptor 1 [2])
1 | Cc1c(C(=O)NN2CCCCC2)nc(-c2ccc(Cl)cc2Cl)n1-c1ccc(OCCC(F)(F)F)cc1 | 794 | 5010 pM
2 | Cc1c(C(=O)NN2CCCCC2)nc(-c2ccc(Cl)cc2Cl)n1-c1ccc(OS(=O)(=O)CCCC(F)(F)F)cc1 | 100 | –
3 | Cc1c(C(=O)NN2CCCCC2)nc(-c2ccc(Cl)cc2Cl)n1-c1ccc(OS(=O)(=O)CCC(F)(F)F)cc1 | 126 | –
4 | Cc1c(C(=O)N[C@@H]2CCCC[C@H]2O)nc(-c2ccc(Cl)cc2Cl)n1-c1ccc(OS(=O)(=O)CCC(F)(F)F)cc1 | 200 | –
5 | Cc1c(C(=O)NN2CCCCC2)nc(-c2ccc(Cl)cc2Cl)n1-c1ccc(OS(=O)(=O)CCC(C)(C)C)cc1 | 501 | 2000 pM
6 | Cc1c(C(=O)N[C@H]2CCC[C@H](O)C2)nc(-c2ccc(Cl)cc2Cl)n1-c1ccc(OS(=O)(=O)CCC(F)(F)F)cc1 | – | 1260 pM
7 | Cc1c(C(=O)Nc2ccc(C(F)(F)F)cn2)nc(-c2ccc(Cl)cc2Cl)n1-c1ccc(OS(=O)(=O)CCC(F)(F)F)cc1 | 126 | –
8 | CCCCS(=O)(=O)Oc1ccc(-n2c(-c3ccc(Cl)cc3Cl)nc(C(=O)NN3CCCCC3)c2C)cc1 | 126 | –
9 | Cc1c(C(=O)NN2CCCCC2)nc(-c2ccc(Cl)cc2Cl)n1-c1ccc(OCCCC(F)(F)F)cc1 | 200 | –
10 | Cc1c(C(=O)N[C@H]2CCCC[C@H]2N)nc(-c2ccc(Cl)cc2Cl)n1-c1ccc(OS(=O)(=O)CCC(F)(F)F)cc1 | 316 | 6300 pM
11 | Cc1c(C(=O)N[C@@H]2CCCC[C@@H]2N(C)C)nc(-c2ccc(Cl)cc2Cl)n1-c1ccc(OS(=O)(=O)CCC(F)(F)F)cc1 | 2500 | 79000 pM and 83000 pM
12 | Cc1c(C(=O)Nc2ccc(F)nc2)nc(-c2ccc(Cl)cc2Cl)n1-c1ccc(OS(=O)(=O)CCC(F)(F)F)cc1 | 100 | –
13 | Cc1c(C(=O)N[C@@H]2CCCC[C@@H]2O)nc(-c2ccc(Cl)cc2Cl)n1-c1ccc(OS(=O)(=O)CCC(F)(F)F)cc1 | – | 1580 pM
